Test [1] addresses T1, Prostaglandin G/H synthase 2 (Homo sapiens, UniProt P35354).
T1 sequence (P35354 whole entry): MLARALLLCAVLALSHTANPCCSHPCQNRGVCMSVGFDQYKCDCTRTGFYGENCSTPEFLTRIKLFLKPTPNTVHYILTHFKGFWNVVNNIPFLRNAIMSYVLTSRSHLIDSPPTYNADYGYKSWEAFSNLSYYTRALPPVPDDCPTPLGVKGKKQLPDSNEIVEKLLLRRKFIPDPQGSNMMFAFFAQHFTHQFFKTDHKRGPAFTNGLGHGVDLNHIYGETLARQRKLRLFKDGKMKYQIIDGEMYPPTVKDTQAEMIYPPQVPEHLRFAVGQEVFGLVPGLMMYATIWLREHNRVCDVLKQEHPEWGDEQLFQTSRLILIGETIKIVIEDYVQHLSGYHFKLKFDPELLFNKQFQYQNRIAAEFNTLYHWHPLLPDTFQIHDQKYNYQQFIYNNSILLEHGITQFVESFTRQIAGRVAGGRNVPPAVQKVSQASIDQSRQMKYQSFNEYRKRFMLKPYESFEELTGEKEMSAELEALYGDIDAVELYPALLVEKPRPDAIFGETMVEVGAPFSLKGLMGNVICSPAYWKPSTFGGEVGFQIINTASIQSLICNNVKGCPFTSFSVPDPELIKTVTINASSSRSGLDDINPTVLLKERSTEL
The test is described as follows: Inhibition of COX2 in human whole blood assessed as inhibition of LPS-induced PGE2 production after 24 hrs by ELISA. (In an ELISA, binding on a coated surface is turned into a signal by an enzyme label.)

The target in test [2] is T2, Leukotriene A-4 hydrolase (Homo sapiens, UniProt P09960).
T2 sequence (P09960 whole entry): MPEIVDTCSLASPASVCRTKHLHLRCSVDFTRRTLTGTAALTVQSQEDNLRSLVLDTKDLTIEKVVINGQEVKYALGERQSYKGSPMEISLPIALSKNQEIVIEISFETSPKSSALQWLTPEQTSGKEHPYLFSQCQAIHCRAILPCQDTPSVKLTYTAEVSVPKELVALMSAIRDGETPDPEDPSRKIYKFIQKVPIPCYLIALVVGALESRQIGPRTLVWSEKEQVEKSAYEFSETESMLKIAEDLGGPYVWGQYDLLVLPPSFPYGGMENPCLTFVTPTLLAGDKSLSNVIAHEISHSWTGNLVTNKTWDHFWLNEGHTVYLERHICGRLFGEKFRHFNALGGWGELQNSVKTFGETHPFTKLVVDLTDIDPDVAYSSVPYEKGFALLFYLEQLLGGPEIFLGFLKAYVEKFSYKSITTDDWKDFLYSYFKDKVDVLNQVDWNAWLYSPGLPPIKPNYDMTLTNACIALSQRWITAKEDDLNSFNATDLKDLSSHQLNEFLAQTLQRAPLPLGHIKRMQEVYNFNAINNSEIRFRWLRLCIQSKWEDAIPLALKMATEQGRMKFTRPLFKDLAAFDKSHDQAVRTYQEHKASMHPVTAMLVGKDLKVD
Kind of test: Inhibition of LTA4 hydrolase in human whole blood assessed as inhibition of calcium ionophore A23187-induced LTB4 production after 0.5 hrs by ELISA.

The target of test [3] is Prostaglandin G/H synthase 1 (Homo sapiens, UniProt P23219). The test is described as follows: Inhibition of purified COX1 assessed as formation of oxidized TMPD during reduction og PGG2 to PGH2 preincubated for 15 mins by chromogenic assay. In outline: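 Purified COX-1, approx 20 units, in 100 mM Tris pH 8 with 2 mM genapol X-100 and 1 μM hematin. Compounds in DMSO (5% final) preincubated 15 min at 25 °C. TMPD then added, reaction started with arachidonic acid. Initial rate of TMPD oxidation read at 610 nm over first 36 s. Nonenzymatic oxidation without enzyme subtracted before computing percent inhibition.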

The target in test [4] is T1, Prostaglandin G/H synthase 2. Kind of test: Inhibition of purified COX2 assessed as formation of oxidized TMPD during reduction og PGG2 to PGH2 preincubated for 15 mins by chromogenic assay.
In test [5] the target is T2, Leukotriene A-4 hydrolase. The test is described as follows: Inhibition of human LTA4 hydrolase activity assessed as LTB4 production after 15 mins by ELISA.

Sequence of Prostaglandin G/H synthase 1 (P23219 whole entry): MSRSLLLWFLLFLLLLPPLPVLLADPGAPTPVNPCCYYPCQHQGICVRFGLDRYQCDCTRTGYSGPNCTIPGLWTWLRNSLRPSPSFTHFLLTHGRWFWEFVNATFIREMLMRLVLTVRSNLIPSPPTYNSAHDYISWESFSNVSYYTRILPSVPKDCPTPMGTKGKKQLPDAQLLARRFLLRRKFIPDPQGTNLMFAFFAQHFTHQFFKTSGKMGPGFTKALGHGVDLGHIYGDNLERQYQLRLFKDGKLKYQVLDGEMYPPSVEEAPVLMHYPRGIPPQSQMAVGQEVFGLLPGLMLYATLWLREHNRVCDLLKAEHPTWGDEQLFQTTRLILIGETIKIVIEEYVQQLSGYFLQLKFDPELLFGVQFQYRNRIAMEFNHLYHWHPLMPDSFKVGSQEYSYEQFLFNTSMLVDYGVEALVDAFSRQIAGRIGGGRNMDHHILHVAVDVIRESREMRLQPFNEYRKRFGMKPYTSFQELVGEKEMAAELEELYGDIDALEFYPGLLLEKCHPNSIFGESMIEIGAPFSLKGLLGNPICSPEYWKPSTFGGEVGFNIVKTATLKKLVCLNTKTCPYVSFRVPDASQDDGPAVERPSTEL

The IC50 is the concentration at which inhibition is half-maximal. `c1ccc(Oc2ccc(OCCN3CCCC3)cc2)cc1`: the IC50 in test [1] was over 100 µM; in test [2] it was 0.78 µM; in test [3] it was over 100 µM; in test [4], over 100 µM.
Take `O=[N+]([O-])c1ccccc1Oc1ccc(OCCN2CCCC2)cc1`: the IC50 in test [1] was found to be 8.4 µM; in test [5] it was 0.68 µM; in test [2] it was 6.9 µM; in test [3] it was 61 µM; in test [4], 7.7 µM.
With `O=[N+]([O-])c1cccc(Oc2ccc(OCCN3CCCC3)cc2)c1`, the IC50 in test [1] was 13 µM; in test [5], 0.47 µM; in test [2], 1.4 µM; in test [3], over 100 µM; in test [4], over 100 µM.
In the case of `O=[N+]([O-])c1ccc(Oc2ccc(OCCN3CCCC3)cc2)cc1`, the IC50 in test [1] was over 100 µM; in test [5] it was 0.37 µM; in test [2] it was 0.69 µM; in test [3], 20.4 µM; in test [4], 35.3 µM.
With `O=[N+]([O-])c1ccc(Oc2ccc(OCCN3CCCC3)cc2)c([N+](=O)[O-])c1`, the concentration for half-maximal inhibition (IC50) in test [1], in test [5], in test [2], in test [3] and in test [4] was over 100 µM each time.
In the case of `c1ccc(Oc2ccc(OCCN3CCCC3)cc2)nc1`, the IC50 is over 100 µM in test [1]; 0.77 µM in test [5]; 0.18 µM in test [2]; over 100 µM in test [3]; 34.4 µM in test [4].
With `c1cc(Oc2ccc(OCCN3CCCC3)cc2)ccn1`, the concentration for half-maximal inhibition (IC50) is over 100 µM in test [1]; 0.58 µM in test [5]; 0.67 µM in test [2]; over 100 µM in test [3]; over 100 µM in test [4].
`CS(=O)(=O)c1ccccc1Oc1ccc(OCCN2CCCC2)cc1`: the IC50 in test [1], in test [5], in test [2], in test [3] and in test [4] was over 100 µM each time.
In the case of `CS(=O)(=O)c1cccc(Oc2ccc(OCCN3CCCC3)cc2)c1`, the IC50 in test [1], in test [5], in test [2], in test [3] and in test [4] was over 100 µM throughout.
With `CS(=O)(=O)c1ccc(Oc2ccc(OCCN3CCCC3)cc2)cc1`, the IC50 in test [1], in test [5], in test [2], in test [3] and in test [4] was over 100 µM throughout.
On to `CS(=O)(=O)c1ccc(Oc2ccc(OCCN3CCCC3)cc2)c([N+](=O)[O-])c1`, for which the IC50 in test [1], in test [5], in test [2], in test [3] and in test [4] was over 100 µM in each case.
On to `c1cnc(Oc2ccc(OCCN3CCCC3)cc2)cn1`, for which the IC50 was over 100 µM in test [1]; 4.3 µM in test [5]; over 100 µM in test [2]; over 100 µM in test [3]; 61.6 µM in test [4].
For the compound `O=[N+]([O-])c1cccnc1Oc1ccc(OCCN2CCCC2)cc1`, the concentration for half-maximal inhibition (IC50) in test [1] is over 100 µM; in test [5], 2.5 µM; in test [2] it was 34 µM; in test [3] it was over 100 µM; in test [4], over 100 µM.
Turning to `FC(F)(F)c1ccccc1Oc1ccc(OCCN2CCCC2)cc1`, the IC50 is 5 µM in test [1]; 0.22 µM in test [5]; 0.73 µM in test [2]; over 100 µM in test [3]; 41.4 µM in test [4].
The matching figures for `FC(F)(F)c1cccc(Oc2ccc(OCCN3CCCC3)cc2)c1`: over 100 µM, 0.54 µM, over 100 µM, over 100 µM and over 100 µM.
The corresponding values for `FC(F)(F)c1ccc(Oc2ccc(OCCN3CCCC3)cc2)cc1` are over 100 µM, 0.39 µM, 2 µM, over 100 µM and over 100 µM.
Consider `Fc1ccc(Oc2ccc(OCCN3CCCC3)cc2)cc1`, for which the IC50 in test [1] was over 100 µM; in test [5], 0.08 µM; in test [2] it was 0.99 µM; in test [3], over 100 µM; in test [4], over 100 µM.
Take `Clc1ccc(Oc2ccc(OCCN3CCCC3)cc2)cc1`: the IC50 in test [1] was 22 µM; in test [5], 0.04 µM; in test [2], 0.73 µM; in test [3], over 100 µM; in test [4], over 100 µM.
`Brc1ccc(Oc2ccc(OCCN3CCCC3)cc2)cc1`: the concentration for half-maximal inhibition (IC50) in test [1] is 5.1 µM; in test [5], 0.11 µM; in test [2], 0.29 µM; in test [3] it was over 100 µM; in test [4], over 100 µM.
For the compound `Nc1ccccc1Oc1ccc(OCCN2CCCC2)cc1`, the IC50 in test [1] is over 100 µM; in test [5], 0.63 µM; in test [2], 0.11 µM; in test [3], over 100 µM; in test [4], over 100 µM.
For the compound `Nc1cccc(Oc2ccc(OCCN3CCCC3)cc2)c1`, the IC50 is over 100 µM in test [1]; 0.69 µM in test [5]; 0.97 µM in test [2]; over 100 µM in test [3]; over 100 µM in test [4].
Take `Nc1ccc(Oc2ccc(OCCN3CCCC3)cc2)cc1`: the IC50 in test [1] is over 100 µM; in test [5], 0.32 µM; in test [2], 0.029 µM; in test [3], 1.9 µM; in test [4] it was 36.3 µM.
`CS(=O)(=O)N(c1ccccc1Oc1ccc(OCCN2CCCC2)cc1)S(C)(=O)=O`: the IC50 in test [1], in test [5], in test [2], in test [3] and in test [4] was over 100 µM in each case.
`CS(=O)(=O)N(c1cccc(Oc2ccc(OCCN3CCCC3)cc2)c1)S(C)(=O)=O`: the IC50 in test [1], in test [5], in test [2], in test [3] and in test [4] was over 100 µM throughout.
In the case of `CS(=O)(=O)Nc1ccc(Oc2ccc(OCCN3CCCC3)cc2)cc1`, the IC50 in test [1] is over 100 µM; in test [5] it was 3.4 µM; in test [2], 2.1 µM; in test [3], over 100 µM; in test [4], over 100 µM.
`CN(c1ccccc1Oc1ccc(OCCN2CCCC2)cc1)S(C)(=O)=O`: the IC50 was over 100 µM in test [1]; over 100 µM in test [5]; over 100 µM in test [2]; over 100 µM in test [3]; 92 µM in test [4].
On to `CS(=O)(=O)Nc1ccc([N+](=O)[O-])cc1Oc1ccccc1` [NIMESULIDE], for which the IC50 in test [5] and in test [2] was over 100 µM throughout.

These data come from ChEMBL document CHEMBL1772961, “Discovery of dual target inhibitors against cyclooxygenases and leukotriene A4 hydrolyase” (J Med Chem, 2011).
